What all share (format): functional
Assay [1] has as its system Candida albicans. The experiment in a line: Antibiofilm activity against Candida albicans SC5314 assessed as inhibition of biofilm formation by turbidity based visual inspection method. An outline of the steps:
(§1)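 C. albicans SC5314 biofilms grown on a 96-peg lid (Calgary device, MBEC protocol) from 10^6 cfu/ml inoculum for 24 h at 37 °C. Pegs rinsed in 0.9% saline, then challenged 24 h at 35 °C with twofold dilutions, 512-0.5 µg/ml. MBIC: no well turbidity by visual inspection. MBEC: pegs sonicated into RPMI/2% glucose, regrowth overnight, OD 550 nm plus visual turbidity.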

For assay [2], the system named is Candida parapsilosis. The experiment in a line: Antifungal activity against azole-susceptible Candida parapsilosis ATCC 90018 assessed as reduction in fungal growth incubated for 48 hrs by broth microdilution method. The conditions noted are these: Lodderomyces parapsilosis, ATCC 90018, 48 h. Summed up:
(§2)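 CLSI broth microdilution in RPMI 1640 with MOPS at pH 7.0. Inoculum taken from 24-h Sabouraud subcultures, final 0.5-2.5×10^3 cfu/ml. Compounds in DMSO, twofold series 1024-0.125 µg/ml final. Incubated 48 h at 35 °C. MIC is the lowest concentration giving complete inhibition of visible growth. Fluconazole served as the reference.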

The subject of assay [3] is Candida albicans. The experiment in a line: Antifungal activity against azole-susceptible Candida albicans ATCC 90028 assessed as reduction in fungal growth incubated for 48 hrs by broth microdilution method. The following applies: ATCC 90028, 48 h. An outline of the steps:
as §2
(In general: In broth dilution the organism is exposed to a series of concentrations in liquid medium.)

In assay [4] the test system is Candida tropicalis. The experiment in a line: Antifungal activity against azole-resistant Candida tropicalis assessed as reduction in fungal growth incubated for 48 hrs by broth microdilution method. An outline of the steps:
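CLSI broth microdilution in RPMI 1640 (glutamine, no bicarbonate) buffered to pH 7.0 with MOPS. Azole-resistant clinical C. tropicalis isolate, stored at -80 °C in glycerol, subcultured twice on Sabouraud dextrose agar. Inoculum from 24-h subcultures, final 0.5 to 2.5×10^3 cfu/ml. Compounds in DMSO, twofold final 1024–0.125 µg/ml. Incubated 35 °C, 48 h. MIC = lowest concentration fully inhibiting visible growth.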

Assay [5] relates to Candida albicans. The experiment in a line: Disruption of Candida albicans SC5314 pre-formed mature biofilm assessed as reduction in biofilm biomass incubated for 24 hrs by spectrophotometry. An outline of the steps: as §1
For assay [6], the system named is Pichia kudriavzevii. The experiment in a line: Antifungal activity against azole-susceptible Candida krusei ATCC 6258 assessed as reduction in fungal growth incubated for 48 hrs by broth microdilution method. The following applies: ATCC 6258, 48 h. An outline of the steps: as §2

Values after ≈ are worked out from the molar mass of the structure shown. Where only a bound is given, the exact number is not on record here.

As to `COc1ccc(C(=O)OC(Cn2ccnc2)c2ccc(Cl)cc2Cl)cc1.Cl` (racemic), the MBIC in assay [1] came to 1 µg/mL. Besides, the MIC (in general, the lowest concentration that inhibits growth of the organism) in assay [2] worked out at 1 µg/mL; in assay [3] it was 2 µg/mL; in assay [4] it was 4 µg/mL; in assay [6], 16 µg/mL. The MBEC in assay [5] worked out at 256 µg/mL.

`CC(C)(C)c1ccc(C(=O)O/N=C(\Cn2ccnc2)c2ccc(Cl)cc2Cl)cc1`: the MBIC in assay [1] is 128 µg/mL. Also, the minimal inhibitory concentration (MIC) was found to be 4 µg/mL (≈ 9.3 µM) in assay [2], 4 µg/mL (≈ 9.3 µM) in assay [3], 64 µg/mL (≈ 149 µM) in assay [4] and 4 µg/mL (≈ 9.3 µM) in assay [6]. In assay [5], the MBEC was 256 µg/mL.

For the molecule `CCc1ccc(C(=O)O/N=C(\Cn2ccnc2)c2ccc(Cl)cc2Cl)cc1.Cl`, the minimal inhibitory concentration (MIC) in assay [2] amounted to 128 µg/mL; in assay [3], 128 µg/mL; in assay [4] it was 8 µg/mL; in assay [6], 256 µg/mL.

With `O=C(O/N=C(\Cn1ccnc1)c1ccc(Cl)cc1Cl)c1ccccc1`, the MIC in assay [2], in assay [3] and in assay [6] was 32 µg/mL (≈ 85.5 µM) throughout.

Regarding `O=C(/C=C/c1ccccc1)O/N=C(\Cn1ccnc1)c1ccc(Cl)cc1Cl`, the MBIC in assay [1] came to 128 µg/mL. The MIC in assay [2] amounted to 2 µg/mL (≈ 5 µM); in assay [3], 2 µg/mL (≈ 5 µM); in assay [4], 64 µg/mL (≈ 160 µM); in assay [6], 4 µg/mL (≈ 9.99 µM). In assay [5], the MBEC was 512 µg/mL.

Turning to `N#Cc1ccc(C(=O)O/N=C(\Cn2ccnc2)c2ccc(Cl)cc2Cl)cc1`, the MIC is 64 µg/mL (≈ 160 µM) in assay [2], 128 µg/mL (≈ 321 µM) in assay [3] and 64 µg/mL (≈ 160 µM) in assay [6].

Consider `CCc1ccc(C(=O)OC(Cn2ccnc2)c2ccc(Cl)cc2Cl)cc1.Cl` (racemic), for which the MIC in assay [2], in assay [3] and in assay [6] was 256 µg/mL in each case.

As for `Cl.O=C(OC(Cn1ccnc1)c1ccc(Cl)cc1Cl)C1CCCCC1` (racemic), the MIC in assay [2] came out at 4 µg/mL; in assay [3] it was 8 µg/mL; in assay [4], 16 µg/mL; in assay [6], 32 µg/mL.

With `O=C(OC(Cn1ccnc1)c1ccc(Cl)cc1Cl)c1ccc(-c2ccc(-c3ccccc3)cc2)cc1` (racemic), the MIC in assay [2], in assay [3] and in assay [6] was 256 µg/mL (≈ 499 µM) throughout.

In the case of `OC(Cn1cncn1)(Cn1cncn1)c1ccc(F)cc1F` [FLUCONAZOLE], the MIC in assay [2] stood at 0.5 µg/mL (≈ 1.63 µM); in assay [3], 0.5 µg/mL (≈ 1.63 µM); in assay [4], 512 µg/mL (≈ 1670 µM); in assay [6], 32 µg/mL (≈ 104 µM).

For the molecule `Cl.O=C(CCCc1ccccc1)OC(Cn1ccnc1)c1ccc(Cl)cc1Cl` (racemic), the MBIC in assay [1] is 0.5 µg/mL. In addition, the MIC amounted to 2 µg/mL in assay [2], 2 µg/mL in assay [3], 32 µg/mL in assay [4] and 8 µg/mL in assay [6]. Moreover, in assay [5], the MBEC was 64 µg/mL.

Take `Cl.O=C(O/N=C(\Cn1ccnc1)c1ccc(Cl)cc1Cl)c1ccc(Cl)cc1`: the MIC in assay [2] was 32 µg/mL; in assay [3], 32 µg/mL; in assay [6], 64 µg/mL.

Turning to `Cl.O=C(OC(Cn1ccnc1)c1ccc(Cl)cc1Cl)C1CCCC1` (racemic), the MBIC in assay [1] was found to be 32 µg/mL. Moreover, the MIC in assay [2] came out at 2 µg/mL; in assay [3] it was 1 µg/mL; in assay [4] it was 8 µg/mL; in assay [6], 16 µg/mL. Also, the MBEC in assay [5] was over 1024 µg/mL.

Take `Cl.O=C(O/N=C(\Cn1ccnc1)c1ccc(Cl)cc1Cl)c1ccc2ccccc2c1`: the MIC in assay [2], in assay [3] and in assay [6] was 256 µg/mL in each case.

Consider `Cl.N#Cc1ccc(C(=O)OC(Cn2ccnc2)c2ccc(Cl)cc2Cl)cc1` (racemic), for which the MIC in assay [2] amounted to 4 µg/mL; in assay [3] it was 8 µg/mL; in assay [4], 16 µg/mL; in assay [6] it was 64 µg/mL.

Regarding `O/N=C(\Cn1ccnc1)c1ccc(Cl)cc1Cl`, the figures for the MIC in assay [2], in assay [3] and in assay [6] were 32 µg/mL (≈ 118 µM), 32 µg/mL (≈ 118 µM) and 256 µg/mL (≈ 948 µM), respectively.

For `C[C@@H]1[C@H](O)[C@@H](C)/C=C/C=C/C=C/C=C/C=C/C=C/C=C/[C@H](O[C@@H]2O[C@H](C)[C@@H](O)[C@H](N)[C@@H]2O)C[C@@H]2O[C@](O)(C[C@@H](O)C[C@@H](O)[C@H](O)CC[C@@H](O)C[C@@H](O)CC(=O)O[C@H]1C)C[C@H](O)[C@H]2C(=O)O` [AMPHOTERICIN B], the MBIC in assay [1] was 4 µg/mL. For the same molecule, the MBEC in assay [5] was 256 µg/mL.

With `OC(Cn1ccnc1)c1ccc(Cl)cc1Cl` (centres undefined), the MIC worked out at 4 µg/mL (≈ 15.6 µM) in assay [2], 8 µg/mL (≈ 31.1 µM) in assay [3], 256 µg/mL (≈ 996 µM) in assay [4] and 128 µg/mL (≈ 498 µM) in assay [6].

With `CC(C)c1ccc(C(=O)O/N=C(\Cn2ccnc2)c2ccc(Cl)cc2Cl)cc1.Cl`, the values for the MIC in assay [2], in assay [3] and in assay [6] were 16 µg/mL, 16 µg/mL and 32 µg/mL, respectively.

As to `O=C(Cn1ccnc1)c1ccc(Cl)cc1Cl`, the MIC is 32 µg/mL (≈ 125 µM) in assay [2], 128 µg/mL (≈ 502 µM) in assay [3] and 256 µg/mL (≈ 1000 µM) in assay [6].

Regarding `Cl.O=C(OC(Cn1ccnc1)c1ccc(Cl)cc1Cl)c1ccc(C(F)(F)F)cc1` (racemic), the MIC in assay [2], in assay [3] and in assay [6] was 256 µg/mL in each case.

Regarding `Cl.O=C(O/N=C(\Cn1ccnc1)c1ccc(Cl)cc1Cl)c1cc2ccccc2[nH]1`, the MIC in assay [2] worked out at 128 µg/mL; in assay [3], 128 µg/mL; in assay [4], 256 µg/mL; in assay [6], 256 µg/mL.

Turning to `CC(C)c1ccc(C(=O)OC(Cn2ccnc2)c2ccc(Cl)cc2Cl)cc1.Cl` (racemic), the MIC was determined as 128 µg/mL in assay [2], 256 µg/mL in assay [3] and 128 µg/mL in assay [6].

Turning to `O=C(O/N=C(\Cn1ccnc1)c1ccc(Cl)cc1Cl)C1CCCCC1`, the MIC in assay [2], in assay [3] and in assay [6] was 64 µg/mL (≈ 168 µM) in each case.

For `Cl.O=C(O/N=C(\Cn1ccnc1)c1ccc(Cl)cc1Cl)c1ccc([N+](=O)[O-])cc1`, the MIC worked out at 16 µg/mL in assay [2], 64 µg/mL in assay [3] and 64 µg/mL in assay [6].

As for `Cl.O=C(O/N=C(\Cn1ccnc1)c1ccc(Cl)cc1Cl)c1ccc2ccccc2n1`, the values for the MIC in assay [2], in assay [3] and in assay [6] were 256 µg/mL, 128 µg/mL and 256 µg/mL, respectively.

With `CC(C)(C)OC(=O)NCCCC(=O)OC(Cn1ccnc1)c1ccc(Cl)cc1Cl.Cl` (racemic), the figures for the MIC in assay [2], in assay [3] and in assay [6] were 16 µg/mL, 8 µg/mL and 128 µg/mL, respectively.

On to `Cc1ccc(C(=O)O/N=C(\Cn2ccnc2)c2ccc(Cl)cc2Cl)cc1`, for which the MIC in assay [2] worked out at 256 µg/mL (≈ 659 µM); in assay [3], 128 µg/mL (≈ 330 µM); in assay [6], 256 µg/mL (≈ 659 µM).

As to `Cl.O=C(OC(Cn1ccnc1)c1ccc(Cl)cc1Cl)c1ccc(N2CCOCC2)cc1` (racemic), the MIC in assay [2] was determined as 32 µg/mL; in assay [3] it was 16 µg/mL; in assay [6] it was 256 µg/mL.

As for `Cl.O=C(CCC(=O)c1ccccc1)OC(Cn1ccnc1)c1ccc(Cl)cc1Cl` (racemic), the MIC in assay [2] was found to be 8 µg/mL; in assay [3], 16 µg/mL; in assay [6] it was 32 µg/mL.

On to `Cl.O=C(O/N=C(\Cn1ccnc1)c1ccc(Cl)cc1Cl)c1ccc(Cl)cc1Cl`, for which the MIC in assay [2], in assay [3] and in assay [6] was 64 µg/mL in each case.

For the molecule `Cl.O=C(O/N=C(\Cn1ccnc1)c1ccc(Cl)cc1Cl)c1ccc(-c2ccc(-c3ccccc3)cc2)cc1`, the MIC in assay [2] worked out at 128 µg/mL; in assay [3], 128 µg/mL; in assay [6], 256 µg/mL.

Take `CSc1ccc(C(=O)OC(Cn2ccnc2)c2ccc(Cl)cc2Cl)cc1.Cl` (racemic): the MIC in assay [2] was found to be 16 µg/mL; in assay [3] it was 8 µg/mL; in assay [6], 28 µg/mL.
